Activity calls are given as the source filed them. No cut-off for these calls is given here.
Key:
Mus musculus [1] = assay: Antiinflammatory activity against trinitrobenzenesulfonic acid-induced colitis in human PXR expressing transgenic C57/BL6 mouse assessed as decrease in thickness of colon at 10 mg/kg, ip qd administered 3 days before TNBS challenge measured after 7 days; type: functional, organism-based; parameters: dose 10 mg/kg; conditions: C57Bl/6
In short: (§1)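 Male hPXR mice (human PXR on mouse PXR-null background). Fasted 16 h and lightly anaesthetised with ketamine/xylazine, then given TNBS 0.5 mg/mouse in 50% ethanol intrarectally in 150 μL. Drug was dissolved in DMSO, diluted in 1% methylcellulose and given i.p. once daily for 3 days before TNBS. Vehicle controls received methylcellulose. Mice were sacrificed 4 days after TNBS; n = 6–7 per group.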

Mus musculus [2] = assay: Antiinflammatory activity against trinitrobenzenesulfonic acid-induced colitis in human PXR expressing transgenic C57/BL6 mouse assessed as decrease in presence of indurations in colon at 10 mg/kg, ip administered on day 1 after TNBS challenge measured after 5 days; type: functional, organism-based; parameters: dose 10 mg/kg; conditions: C57Bl/6
In short: (§2)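 Therapeutic protocol in male hPXR mice. Colitis was induced with intrarectal TNBS 0.5 mg/mouse in 50% ethanol after a 16 h fast and light ketamine/xylazine anaesthesia. Drug at 10 mg/kg was given once daily from day 1 after TNBS. Mice were sacrificed 5 days after TNBS; n = 4–6 per group.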

Mus musculus [3] = assay: Antiinflammatory activity against trinitrobenzenesulfonic acid-induced colitis in human PXR expressing transgenic C57/BL6 mouse assessed as increase in IL-10 protein level in colon at 10 mg/kg, ip qd after 5 days by ELISA; type: functional, organism-based; parameters: dose 10 mg/kg; conditions: C57Bl/6; in short: as §1
Mus musculus [4] = assay: Antiinflammatory activity against trinitrobenzenesulfonic acid-induced colitis in human PXR expressing transgenic C57/BL6 mouse assessed as decrease in IL-12p70 protein level in colon at 10 mg/kg, ip qd after 5 days; type: functional, organism-based; parameters: dose 10 mg/kg; conditions: C57Bl/6
Mus musculus [5] = assay: Antiinflammatory activity against trinitrobenzenesulfonic acid-induced colitis in human PXR expressing transgenic C57/BL6 mouse assessed as decrease in colonic myeloperoxidase activity at 10 mg/kg, ip qd after 5 days using trimethylbenzidine as substrate by spectrophotometry; type: functional, organism-based; parameters: dose 10 mg/kg; conditions: C57Bl/6; in short: as §1
Mus musculus [6] = assay: Antiinflammatory activity against trinitrobenzenesulfonic acid-induced colitis in human PXR expressing transgenic C57/BL6 mouse assessed as decrease in occurrence of diarrhea at 10 mg/kg, ip qd administered 3 days before TNBS challenge measured after 7 days; type: functional, organism-based; parameters: dose 10 mg/kg; conditions: C57Bl/6; in short: as §1
Mus musculus [7] = assay: Antiinflammatory activity against trinitrobenzenesulfonic acid-induced colitis in human PXR expressing transgenic C57/BL6 mouse assessed as decrease in INF-gamma protein level in colon at 10 mg/kg, ip qd after 5 days; type: functional, organism-based; parameters: dose 10 mg/kg; conditions: C57Bl/6
[8] = target: T1, Nuclear receptor subfamily 1 group I member 2 (Homo sapiens, UniProt O75469); assay: Transactivation of human PXR expressed in HepG2 cells after 18 hrs by luciferase reporter gene assay; type: cell-based
T1 sequence (O75469 whole entry): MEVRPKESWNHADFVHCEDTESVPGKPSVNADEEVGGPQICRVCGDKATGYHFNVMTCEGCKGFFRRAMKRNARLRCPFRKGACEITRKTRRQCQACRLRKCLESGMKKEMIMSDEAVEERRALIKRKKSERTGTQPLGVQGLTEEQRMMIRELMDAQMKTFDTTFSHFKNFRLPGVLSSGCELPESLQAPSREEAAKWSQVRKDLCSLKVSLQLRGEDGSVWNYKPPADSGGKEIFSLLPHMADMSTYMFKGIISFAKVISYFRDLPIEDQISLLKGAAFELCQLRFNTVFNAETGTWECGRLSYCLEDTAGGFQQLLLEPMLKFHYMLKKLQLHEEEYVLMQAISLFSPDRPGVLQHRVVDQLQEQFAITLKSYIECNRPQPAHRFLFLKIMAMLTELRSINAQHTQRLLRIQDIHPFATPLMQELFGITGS
In short: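 HepG2 cells were transiently transfected with pSG5-PXR, pSG5-RXR, pCMV-βgal and a CYP3A4-promoter luciferase reporter. 48 h after transfection, cells were stimulated for 18 h at 0.1, 1 and 10 μM. Luciferase was normalised to β-galactosidase; n = 4. Relative EC50 from n = 3.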

Mus musculus [9] = assay: Antiinflammatory activity against trinitrobenzenesulfonic acid-induced colitis in human PXR expressing transgenic C57/BL6 mouse assessed as decrease in colonic myeloperoxidase level at 10 mg/kg, ip administered on day 1 after TNBS challenge measured after 5 days; type: functional, organism-based; parameters: dose 10 mg/kg; conditions: C57Bl/6; in short: as §2
Mus musculus [10] = assay: Antiinflammatory activity against trinitrobenzenesulfonic acid-induced colitis in human PXR expressing transgenic C57/BL6 mouse assessed as decrease in cellular infiltrate in colon at 10 mg/kg, ip qd administered 3 days before TNBS challenge measured after 7 days; type: functional, organism-based; parameters: dose 10 mg/kg; conditions: C57Bl/6; in short: as §1
Mus musculus [11] = assay: Antiinflammatory activity against trinitrobenzenesulfonic acid-induced colitis in human PXR expressing transgenic C57/BL6 mouse assessed as decrease in weight loss at 10 mg/kg, ip administered on day 1 after TNBS challenge measured after 5 days; type: functional, organism-based; parameters: dose 10 mg/kg; conditions: C57Bl/6; in short: as §2
Mus musculus [12] = assay: Antiinflammatory activity against trinitrobenzenesulfonic acid-induced colitis in human PXR expressing transgenic C57/BL6 mouse assessed as decrease in vascular density in colon at 10 mg/kg, ip administered on day 1 after TNBS challenge measured after 5 days by microscopically; conditions: C57Bl/6
Mus musculus [13] = assay: Antiinflammatory activity against trinitrobenzenesulfonic acid-induced colitis in human PXR expressing transgenic C57/BL6 mouse assessed as decrease in weight loss at 10 mg/kg, ip qd administered 3 days before TNBS challenge measured after 7 days; type: functional, organism-based; parameters: dose 10 mg/kg; conditions: C57Bl/6; in short: as §1
Mus musculus [14] = assay: Antiinflammatory activity against trinitrobenzenesulfonic acid-induced colitis in human PXR expressing transgenic C57/BL6 mouse assessed as decrease in evidence of mucosal hemorrhage in colon at 10 mg/kg, ip administered on day 1 after TNBS challenge measured after 5 days; type: functional, organism-based; parameters: dose 10 mg/kg; conditions: C57Bl/6; in short: as §2
Mus musculus [15] = assay: Antiinflammatory activity against trinitrobenzenesulfonic acid-induced colitis in human PXR expressing transgenic C57/BL6 mouse assessed as decrease in occurrence of diarrhea at 10 mg/kg, ip administered on day 1 after TNBS challenge measured after 5 days; type: functional, organism-based; parameters: dose 10 mg/kg; conditions: C57Bl/6; in short: as §2
Mus musculus [16] = assay: Antiinflammatory activity against trinitrobenzenesulfonic acid-induced colitis in human PXR expressing transgenic C57/BL6 mouse assessed as decrease in presence of indurations in colon at 10 mg/kg, ip qd administered 3 days before TNBS challenge measured after 7 days; type: functional, organism-based; parameters: dose 10 mg/kg; conditions: C57Bl/6; in short: as §1
Mus musculus [17] = assay: Antiinflammatory activity against trinitrobenzenesulfonic acid-induced colitis in human PXR expressing transgenic C57/BL6 mouse assessed as decrease in thickening of colon wall at 10 mg/kg, ip administered on day 1 after TNBS challenge measured after 5 days by microscopically; type: functional, organism-based; parameters: dose 10 mg/kg; conditions: C57Bl/6; in short: as §2
Mus musculus [18] = assay: Antiinflammatory activity against trinitrobenzenesulfonic acid-induced colitis in human PXR expressing transgenic C57/BL6 mouse assessed as decrease in appearance of epithelial erosions in colon at 10 mg/kg, ip qd administered 3 days before TNBS challenge measured after 7 days by haematoxylin/eosin staining; type: functional, organism-based; parameters: dose 10 mg/kg; conditions: C57Bl/6; in short: as §1
Mus musculus [19] = assay: Antiinflammatory activity against trinitrobenzenesulfonic acid-induced colitis in human PXR expressing transgenic C57/BL6 mouse assessed as induction of CYP3A11 mRNA expression in colon at 10 mg/kg, ip qd after 5 days by quantitative RT-PCR; type: functional, organism-based; parameters: dose 10 mg/kg; conditions: C57Bl/6; in short: as §1
Mus musculus [20] = assay: Antiinflammatory activity against trinitrobenzenesulfonic acid-induced colitis in human PXR expressing transgenic C57/BL6 mouse assessed as decrease in goblet cells in colon at 10 mg/kg, ip administered on day 1 after TNBS challenge measured after 5 days by microscopically; type: functional, organism-based; parameters: dose 10 mg/kg; conditions: C57Bl/6; in short: as §2

For `C[C@H](CCCOS(=O)(=O)O)[C@H]1CC[C@H]2[C@@H]3CC[C@H]4C[C@H](OS(=O)(=O)O)[C@@H](OS(=O)(=O)O)C[C@]4(C)[C@H]3CC[C@]12C` [SOLOMONSTEROL A], the Activity (Mus musculus [1]) was “Active”, the Activity (Mus musculus [2]) was “Active” and the Activity (Mus musculus [3]) was “Active”. The Activity (Mus musculus [4]) was “Active”, the Activity (Mus musculus [5]) was “Active” and the Activity (Mus musculus [6]) was “Active”. For the same molecule, the Activity (Mus musculus [7]) was “Active”, the EC50 [8] was 5.2 µM and the Activity (Mus musculus [9]) was “Active”. The Activity (Mus musculus [10]) was “Active”, the Activity (Mus musculus [11]) was “Active” and the Activity (Mus musculus [12]) was “Active”. The Activity (Mus musculus [13]) was “Active”, the Activity (Mus musculus [14]) was “Active” and the Activity (Mus musculus [15]) was “Active”. The Activity (Mus musculus [16]) was “Active”, the Activity (Mus musculus [17]) was “Active” and the Activity (Mus musculus [18]) was “Active”. For the same molecule, the Activity (Mus musculus [19]) was “Active” and the Activity (Mus musculus [20]) was “Active”.
